# Only some compounds are listed: those with a hit (about 4.7% of all), similar ones and a draw of the others.
# AHR act = activates the human aryl hydrocarbon receptor. activation, % at 5 µM. AHR-responsive luciferase reporter cells, luminescence. 2.5% of 320,000 active. AID 2796; in the data active = activation above about 47%;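 also: 0% = vehicle wells and 100% = reference agonist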
# Target sequence (P35869 whole entry, looked up): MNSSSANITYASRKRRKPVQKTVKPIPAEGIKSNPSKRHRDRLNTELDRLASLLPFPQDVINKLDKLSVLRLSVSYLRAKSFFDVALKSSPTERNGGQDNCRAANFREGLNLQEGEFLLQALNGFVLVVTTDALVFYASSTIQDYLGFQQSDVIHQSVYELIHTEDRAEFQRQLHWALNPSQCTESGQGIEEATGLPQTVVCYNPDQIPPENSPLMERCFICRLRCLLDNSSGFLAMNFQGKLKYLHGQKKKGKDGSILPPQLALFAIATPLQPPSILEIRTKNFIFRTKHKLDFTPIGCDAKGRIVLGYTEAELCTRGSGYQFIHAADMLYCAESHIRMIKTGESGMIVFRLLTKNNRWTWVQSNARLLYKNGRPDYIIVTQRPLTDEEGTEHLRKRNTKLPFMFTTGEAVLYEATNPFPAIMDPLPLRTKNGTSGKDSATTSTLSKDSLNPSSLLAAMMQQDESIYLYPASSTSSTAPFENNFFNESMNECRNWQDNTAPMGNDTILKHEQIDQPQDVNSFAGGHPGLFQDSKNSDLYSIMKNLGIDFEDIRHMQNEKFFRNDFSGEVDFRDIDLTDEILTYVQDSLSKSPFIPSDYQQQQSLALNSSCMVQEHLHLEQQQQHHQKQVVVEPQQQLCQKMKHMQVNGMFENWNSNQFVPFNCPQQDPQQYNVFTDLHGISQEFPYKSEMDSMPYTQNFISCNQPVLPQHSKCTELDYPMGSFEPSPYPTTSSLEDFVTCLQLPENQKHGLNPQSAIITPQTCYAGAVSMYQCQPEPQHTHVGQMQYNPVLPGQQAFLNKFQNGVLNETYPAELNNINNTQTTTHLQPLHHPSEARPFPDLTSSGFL
# MC4R antagonist = blocks human MC4R cAMP signaling; P32245; MC4R-expressing cells, MTII-stimulated cAMP, LANCE TR-FRET; inhibition, % at 6.5 µM; 0.48% of 360,000 active;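 active = inhibition above its plate's cutoff, the mean of tested wells on that plate plus 3 SD, cut at about 29% in these data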;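 also: 0% = Melanotan II alone and 100% = Melanotan II plus saturating MCL0020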
#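 Test system: U2OS cells stably expressing human melanocortin 4 receptor (MC4R); also added: Melanotan II challenge; compound: 6.5 µM single dose; timing: 30-min compound preincubation, 1-h Melanotan II challenge, 1-h detection, room temperature; signal: Eu-cAMP/anti-cAMP TR-FRET, emission 671 nm; repeats: one well per compound, no replicates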
# FXN GAA850 act = activators of GAA850 frataxin (FXN) promoter | 0.56% of 360,000 active | activation, % at 6 µM | AID 540364 | HEK293 lucGAA850 FXN promoter luciferase reporter, 24 h; percent of 10 µM SAHA response;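 active = activation above the average of all compounds screened plus 3 SD, cutoff fixed separately per campaign, cut at about 7.5% in these data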;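 also: 0% = DMSO wells and 100% = 10 µM SAHA wells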
# MC4R barr agon = activates human MC4R beta-arrestin recruitment | P32245 | U2OS MC4R beta-arrestin complementation, luminescence; percent of melanotan II response, DMSO zero | activation, % at 8.9 µM | 0.98% of 360,000 active | AID 540308;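 active = activation above a per-plate cutoff, the mean activation of sample wells on that plate plus 3 SD, cut at about 8% in these data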
# m5-HT2A agonist = agonists of mouse serotonin 5-HT2A receptor (HTR2A); P35363; CHO-K1 mHTR2A beta-arrestin complementation, luminescence; percent of 30 µM serotonin response; activation, % at 7.6 µM; 0.66% of 360,000 active;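 active = activation above a run cutoff, the mean activation of all tested compounds plus 3 SD, cut at about 14% in these data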;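 also: 0% = plate median of compound wells and 100% = 30 µM serotonin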
# GAA30 counter = counter-screen for GAA850 frataxin promoter activators: GAA30 promoter activation. shares compounds with FXN GAA850 act. HEK293 lucGAA30 FXN promoter luciferase, 24 h; DMSO = 0%, 5 µM ipriflavone = 100%. activation, % at 6 µM. 66% of 1,900 active. AID 588350;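 active = mean activation above the mean of solvent-only control wells plus 3 SD, cut at about 22% in these data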;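 also: counterscreen of GAA850 promoter hits where activity marks nonselective or luminescence artifacts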
# GAA850 confirm = confirmation of GAA850 frataxin (FXN) promoter activators; HEK293 lucGAA850 FXN promoter luciferase reporter, 24 h; 100% = activation by SAHA; shares compounds with FXN GAA850 act; 86% of 1,900 active; activation, % at 6 µM; AID 588351;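 active = mean activation above a set limit taken from the primary screen, cut at about 8% in these data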;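 also: 0% = DMSO wells and 100% = 10 µM SAHA wells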
# Numbers without * were called inactive; x = not tested or not shown.
SMILES,AHR act,MC4R antagonist,FXN GAA850 act,MC4R barr agon,m5-HT2A agonist,GAA30 counter,GAA850 confirm
CC(C)N=Cc1c(O)[nH]c2ccccc12,4.8,-0.4,2.2,-0.9,3.8,x,x
CN(c1ccccc1)c1ccc(/C=C/[N+](=O)[O-])cc1,7.0,10.1,16.2*,-4.3,-3.2,-110.7,-20.8
CCN(CC(=O)Nc1c(F)cccc1F)C(=O)c1ccc(S(=O)(=O)N(CC)c2ccccc2)cc1,x,8.5,0.4,-0.3,4.6,x,x
CCOC(=O)[C@@H]1[C@H]2COc3ccccc3[C@@H]2N2C(=O)N(c3ccc(C(F)(F)F)cc3)C(=O)[C@]12C,0.1,0.6,2.8,0.2,-2.8,x,x
O=C(NNC(=S)Nc1ccccc1)Nc1ccccc1,10.4,0.6,7.7*,-3.2,-1.9,35.6*,11.3*
CCN(CC)C(=O)c1cc(-c2ccc(Br)cc2)on1,-8.4,-1.2,8.0*,-1.7,0.1,111.3*,39.6*
Cc1cccc(C)c1NC(=O)c1nc(S(=O)(=O)Cc2ccccc2)ncc1Cl,-3.4,-0.8,8.2*,-5.7,-9.3,-35.9,20.2*
CCCNC(=O)c1ccccc1NC(=O)c1ccccc1N(C)S(=O)(=O)c1ccc(C)cc1,x,-5.7,8.1*,-1.5,14.2,2.1,10.7*
CC1=CCC2C(=O)N(c3cccc(C(=O)NCc4ccccc4)c3)C(=O)C2C1 (stereo not drawn),0.4,2.0,-0.5,-0.5,-2.4,x,x
Cc1c(C(=O)Nc2ccncc2)sc2nc(-c3ccc(F)cc3)cn12,-9.7,-1.5,14.9*,2.8,-7.1,45.7*,24.7*
COc1ccc2cc3cc(C(=O)N4CCCCC4C)oc3nc2c1 (stereo not drawn),-1.0,2.2,8.0*,0.1,-2.9,121.8*,38.2*
CCOc1ccc2cc(C#N)c(SCC(=O)N3CCOCC3)nc2c1,11.3,13.3,9.7*,2.6,3.2,133.1*,45.6*
CC(C(=O)NC1CCCC1)n1c(C2CC2)nc2ccccc21 (stereo not drawn),x,x,x,x,0.6,x,x
COCCCNc1nc2c(-c3ccc(C)cc3)nnn2c2ccccc12,17.5,-2.0,7.7*,3.5,-0.1,92.4*,39.4*
CCn1c(SCC(=O)Nc2oc(-c3ccccc3)c(-c3ccccc3)c2C#N)nnc1-c1cc(OC)cc(OC)c1,-1.0,-0.9,13.0*,-2.0,7.9,11.6,0.6
Cc1ccc2nc(-c3ccccn3)c(N)n2c1,x,x,x,x,1.5,x,x
CC(=O)N/N=C(\C)c1cccc(C(F)(F)F)c1,4.6,15.4,-0.9,3.3,5.6,x,x
C[n+]1c2cc(N)ccc2cc2ccc(N)cc21,x,-28.0,20.0*,-1.5,-1.1,16.0,137.7*
CCCNC(=O)C1(C)CCCN(Cc2ccccc2C#N)C1 (stereo not drawn),x,-4.0,1.1,0.0,-1.2,x,x
CCOC(=O)C1(C(=O)OCC)NC(=O)CC1CC(C)C (stereo not drawn),x,4.6,-0.4,-0.9,5.4,x,x
Cn1c(CNc2ccc(O)cc2)nc2ccccc21,15.1,-4.4,8.3*,0.9,-4.4,86.2*,26.2*
COc1cc(OC)c(-c2nc3ccccc3s2)cc1OC,22.3,7.7,3.2,-1.8,1.2,x,x
O=C1CCN(Cc2ccccc2)C=C1c1ccc(Br)cc1,-0.6,-0.5,3.0,-0.1,1.1,x,x
CCOC(=O)c1sc(NC(=O)c2cccc(S(=O)(=O)N3CCN(C)CC3)c2)cc1C,10.7,5.3,-0.1,-0.8,-5.2,x,x
CN(C(=O)CSCC(=O)Nc1ccc(Cl)cc1)C1CCCCC1,1.8,16.8,-2.3,3.3,0.3,x,x
SMILES,AHR act,MC4R antagonist,FXN GAA850 act,MC4R barr agon,m5-HT2A agonist,GAA30 counter,GAA850 confirm
O=C(O)c1cccc(Nc2ccc3nonc3c2[N+](=O)[O-])c1,0.8,-9.0,0.5,-1.3,-2.3,x,x
Cc1[nH]nc(-c2ccc(O)cc2O)c1-c1ccc(Cl)cc1,14.4,-2.6,0.4,-2.1,2.4,x,x
COc1ccc2cc(C3CC(c4cccs4)=NN3C(C)=O)c(Cl)nc2c1 (stereo not drawn),2.3,6.0,1.9,-2.0,-2.6,x,x
COc1ccc(C2CC(C(F)(F)F)n3ncc(C(=O)NCC4CCCO4)c3N2)cc1OC (stereo not drawn),-1.4,-3.2,8.2*,-0.6,2.6,9.1,10.9*
CC(C)n1c(CNC(=O)c2ccccc2)nc2ccccc21,4.5,-1.8,-0.7,-0.6,-2.6,x,x
CC(C)Nc1nc(NCCN2CCCC2)c2sc(-c3ccccc3)cc2n1,x,-6.2,-1.1,-0.4,-2.6,x,x
N#Cc1ccc(Nc2nc(NCc3ccccc3)nc3ccsc23)cc1,x,2.0,9.5*,3.7,-3.9,32.8*,13.3*
CN(C)C(=S)N=c1ssc(=S)n1Cc1cccnc1,x,4.2,11.7*,0.2,-21.3,1.4,12.4*
Nc1nc(CSc2ccccc2)nc(N2CCCCC2)n1,42.0,-1.5,7.9*,4.0,3.9,97.8*,29.2*
CC(C)c1ccc(-n2cccc2/C=C2/C(=N)N3C=CSC3=NC2=O)cc1,8.4,9.0,0.8,-0.4,1.9,x,x
Cn1c(CS(=O)Cc2c(Cl)cccc2Cl)nnc1SCc1c(Cl)cccc1Cl (stereo not drawn),-11.0,2.9,10.5*,-0.9,-1.8,24.8*,9.3*
CCn1c(SCc2nc3sc(C(=O)O)c(C)c3c(=O)[nH]2)nnc1-c1ccc(Cl)cc1,-0.7,-5.4,-0.2,-0.3,-0.9,x,x
O=C(NCC1CCCO1)c1cc(-c2ccccc2)on1 (stereo not drawn),5.2,2.0,23.8*,-1.9,-3.3,157.4*,90.5*
COc1c(O)ccc(/C=N/NC(=O)c2ccc3c(c2)OCCO3)c1[N+](=O)[O-],5.3,-14.7,7.7*,0.6,-1.1,71.4*,19.2*
Cc1ccc2oc3c(SCc4nc5ccccc5[nH]4)nc(C)nc3c2c1,24.4,-2.9,4.6,-0.9,-4.0,x,x
CCN(CC)C(=O)CSc1nc(-c2cccs2)cc(-c2cccs2)c1C#N,10.4,5.8,-0.8,-1.9,-1.4,x,x
O=C(CCC(=O)N1CCSc2ccccc21)NC1CCCCC1,1.9,5.9,8.0*,-0.5,-5.9,13.6,4.7
COc1cccc(C(=O)Nc2ccc(C)cc2)c1,10.4,6.0,2.5,-2.2,-2.9,x,x
Oc1ccc2ccccc2c1C1Nc2cccc3cccc(c23)N1,20.9,9.9,1.5,0.1,-10.2,x,x
CC1CCc2sc(-c3n[nH]c(=S)o3)cc2C1 (stereo not drawn),4.1,0.5,-0.9,-0.7,2.3,x,x
